Source: PubChem
Most compounds without a hit are left out; they make up all but 2.3% or so of the library.
TAAR1 antag: antagonists of human TAAR1; CHO RD-HGA16 TAAR1, Fluo-8 calcium fluorescence, antagonist; inhibition, % at 3 µM; hit rate 1.5% among 360,000; AID 624466;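 active means inhibition above a per-plate cutoff, the mean inhibition of test compounds on that plate plus 3 SD, cut at about 49% in these data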;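 further: 0% = DMSO plus EC80 beta-PEA response and 100% = DMSO alone without agonist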
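Test system: RD-HGA16 CHO cells with stable hTAAR1 and Gα16 / Probe or stimulus: EC80 β-phenethylamine stimulus / Times: seeding 17-24 h prior, 75-min 37 °C, 30-min RT dye loading / Detection: Fluo-8 calcium-sensitive fluorescence / Read-out basis: % inhibition scaled between DMSO and EC80 PEA controls / Repeats: singlicate, one well per test compound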
OXTR agonist: human OXTR agonism; P30559; CHO-OTR cells, Fluo-8 calcium fluorescence; normalized: DMSO 0%, oxytocin 100%; activation, % at 3 µM; hit rate 0.32% among 320,000;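 active means activation above the mean of all tested compounds plus 3 SD, cutoff set per screening run, cut at about 20% in these data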;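 further: peak over basal fluorescence ratio from a 100 s FLIPR kinetic read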
Target sequence (P30559 whole entry, looked up): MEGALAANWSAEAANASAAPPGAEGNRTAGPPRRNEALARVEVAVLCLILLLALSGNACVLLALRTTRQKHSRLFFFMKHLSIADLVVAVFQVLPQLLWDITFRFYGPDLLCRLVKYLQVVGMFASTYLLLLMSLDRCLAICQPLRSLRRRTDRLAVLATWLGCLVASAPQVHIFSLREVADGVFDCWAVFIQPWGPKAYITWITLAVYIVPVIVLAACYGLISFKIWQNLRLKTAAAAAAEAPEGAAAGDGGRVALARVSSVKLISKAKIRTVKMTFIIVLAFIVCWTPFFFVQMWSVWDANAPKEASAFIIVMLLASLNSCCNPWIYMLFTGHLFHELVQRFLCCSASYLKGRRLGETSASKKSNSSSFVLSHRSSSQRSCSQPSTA
OXTR potentiate: potentiates the human oxytocin receptor response; CHO-OTR cells, Fluo-8 calcium fluorescence, potentiator mode; 0% = oxytocin EC15, 100% = EC100; hit rate 0.061% among 320,000; activation, % at 3 µM; P30559; AID 2445;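 active means activation above that plate's cutoff, the mean activation of tested compounds plus 3 SD, cut at about 6.6% in these data, passing the limit was not always enough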;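 further: 100% uses oxytocin at 75 nM as the full agonist control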
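Material: human OTR in CHO cells. Compound: 3.0 µM, one dose. Timing: compound 6 min at room temperature before oxytocin, 100 s read. Evaluation: % activation of max/min ratio relative to oxytocin controls. Replication: single well per compound, singlicate. Signal: Fluo-8 calcium dye fluorescence.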
V1aR counter: counter-screen for oxytocin receptor agonists: human V1a receptor agonists; P37288; CHO-V1R cells, Fluo-8 calcium fluorescence, agonist mode; 0% DMSO, 100% 3 nM vasopressin; activation, % at 3 µM; hit rate 0.25% among 320,000; AID 2797;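 active means activation above the mean activation of all tested compounds plus 3 SD, per screening run, cut at about 20% in these data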;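 further: signal is peak over basal fluorescence ratio across a 100 second FLIPR read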
TAAR1 ag: agonists of human TAAR1; Q96RJ0; CHO RD-HGA16 TAAR1, Fluo-8 calcium fluorescence; vehicle wells 0%, saturating PEA agonist 100%; activation, % at 3 µM; hit rate 0.99% among 360,000; AID 624467;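 active means activation above the mean activation of all test compounds in the run plus 3 SD, cut at about 38% in these data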
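Assay system – CHO-derived RD-HGA16 cells with stable Gα16 and human TAAR1 · Compound dosing – one-point dosing at 3 µM (nominal) · Incubation – 17-24 h seeding, 75 min 37 °C dye, 30 min RT · Measured by – kinetic Fluo-8 calcium fluorescence · Control set – DMSO vehicle as 0%, PEA at EC100 as 100% · Repeats – single well for each compound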
TAAR1 ag confirm: human TAAR1 agonism, confirmed; AID 651783; shares compounds with TAAR1 ag; hit rate 82% among 2,400; activation, % at 3 µM; CHO RD-HGA16 TAAR1, Fluo-8 calcium fluorescence; scaled: DMSO 0%, maximal phenethylamine 100%;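 active means activation above a cutoff set at the run's mean compound activation plus 3 SD, cut at about 39% in these data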
Ga16 ag counter: nonselective agonist in parental cells, TAAR1 agonist counter-screen. activation, % at 3 µM. hit rate 50% among 2,400. CHO-Ga16 parental, Fluo-8 calcium fluorescence; normalized to maximal ATP response, DMSO zero. shares compounds with TAAR1 ag. AID 651787;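 active means activation above the run cutoff, the mean activation over all tested wells plus 3 SD, cut at about 12% in these data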;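 further: 0% = DMSO wells and 100% = maximal ATP response on the peak over basal ratio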
TAAR1 desensitize: TAAR1 response desensitization, agonist counter-screen. shares compounds with TAAR1 ag. CHO RD-HGA16 hTAAR1, Fluo-8 calcium, beta-PEA response inhibition. inhibition, % at 3 µM. hit rate 46% among 2,400;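 active means inhibition above the run cutoff, the mean inhibition of all test compounds plus 3 SD, cut at about 49% in these data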;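 further: beta-PEA stimulus applied at its EC80; loss of beta-PEA calcium signal after compound pretreatment read as receptor desensitization; 0% = DMSO with beta-PEA at EC80 and 100% = DMSO alone without agonist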
Ga16 nonsel ant: nonselective Ga16 antagonist in TAAR1 agonist counter-screen | shares compounds with TAAR1 ag | CHO-Ga16 ATP-induced calcium, Fluo-8 fluorescence | inhibition, % at 3 µM | hit rate 39% among 2,400 | AID 651952;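 active means inhibition above the plate's mean compound inhibition plus 3 SD, computed per plate, cut at about 22% in these data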;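 further: 0% = EC80 ATP with DMSO and 100% = DMSO wells without ATP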
* marks the source's active call; other numbers are inactive results; . = no result shown; + = active, no number; ! = not confirmed by another sample.

SMILES	TAAR1 antag	OXTR agonist	OXTR potentiate	V1aR counter	TAAR1 ag	TAAR1 ag confirm	Ga16 ag counter	TAAR1 desensitize	Ga16 nonsel ant
CC(OC(=O)CCN1C(=O)C2CC=CCC2C1=O)C(=O)Nc1ccc(F)cc1 (stereo unspecified)	-19.5	.	.	.	7.4	.	.	.	.
CN1CCN(c2ccc(NC(=O)c3cccc(OCc4ccccc4)c3)cc2)CC1	31.0	10.0	-10.2	3.8	54.1*	60.5*	7.5	70.8*	13.2
O=[N+]([O-])c1ccc(NC(=S)NCc2ccncc2)cc1	11.4	8.8	-13.2	10.7	17.8	.	.	.	.
COc1ccccc1OCc1ccc(C(=O)Nc2ccc(Cl)cn2)o1	8.1	-1.8	-11.1	-1.2	0.7	.	.	.	.
CN[C@H](C)C(=O)NC[C@H]1O[C@@H](n2cc(C)c(=O)[nH]c2=O)C[C@@H]1O	4.2	.	.	.	1.0	.	.	.	.
O=C(COC(=O)CCC1CCCC1)Nc1ccc(Cl)cn1	24.3	-2.1	4.6	-1.1	46.1*	1.2	-0.3	8.5	14.8
COC(=O)c1ccc(NC(=S)NCCc2ccccc2)cc1	53.8*	9.1	-24.3	9.2	73.1*	81.9*	11.9*	77.4*	28.3*
CCOC(=O)[C@]12CCC=C1N(Cc1ccc3c(c1)OCO3)C(=O)[C@H](CC(=O)NCCc1ccccc1OC)C2	38.1	.	.	.	60.1*	91.0*	2.9	76.2*	-2.2
Cc1c(NC(=O)c2cc(-c3cccs3)nc3ccccc23)c(=O)n(-c2ccccc2)n1C	46.3	0.1	-10.5	0.0	20.2	.	.	.	.
CCCCN(C)CCC(=O)Nc1ccc2c(c1)CCC2	9.2	2.2	-7.0	2.2	44.2*	69.1*	1.3	15.6	-0.7
Cc1ccccc1CNC(=O)CN(c1ccccc1Cl)S(C)(=O)=O	-10.7	1.8	-3.0	-0.7	3.2	.	.	.	.
CC(=O)c1cccc(NC(=O)Cn2cnc(S(=O)(=O)N3CCCC3)c2)c1	-9.5	0.3	-6.4	0.6	1.9	.	.	.	.
O=C(COC(=O)/C=C/c1cccc(F)c1)NC1CCCCCC1	54.5*	-1.1	3.1	1.7	64.0*	87.9*	37.9*	72.4*	19.1
COc1cc(C(=O)OCC(=O)NC(N)=O)cc(CN2C(=O)c3ccccc3C2=O)c1OC	-1.2	0.1	-2.0	-0.5	-0.4	.	.	.	.
S=C(Nc1ccc(Cl)c(Cl)c1)NC1CCN(Cc2ccccc2)CC1	74.4*	42.1*	-32.5	38.8*	112.4*	98.3*	56.6*	89.3*	67.3*
Cc1ccc(C(=O)Nc2ccc(Br)cc2)cc1S(=O)(=O)Nc1ccccn1	-0.3	2.2	2.1	1.7	66.0*	9.6	5.2	6.2	14.6
CCNC(=O)c1cc2c(c(-c3cccc(-c4cncnc4)c3)n1)[C@@H](CCO)N(C(C)=O)C2	-23.2	.	.	.	2.5	.	.	.	.
Cc1ccc(NC(=O)OC[C@@H]2CSCCS(=O)(=O)N2)cc1	-0.6	.	.	.	1.5	.	.	.	.
CCCC(=NC(C)CC)C1=C(O)CC(c2ccccc2)CC1=O (stereo unspecified)	-1.4	-1.6	-14.6	-1.1	57.8*	86.3*	55.7*	2.1	5.6
COc1ccc(CNC(=O)c2sc(=O)n(Cc3ccccc3C)c2C)cc1	70.3*	.	.	.	105.7*	121.8*	82.1*	84.7*	53.8*
